# According to ChEMBL document CHEMBL1126933, “Syntheses and biological activities of potent potassium channel openers derived from (+/-)-2-oxo-1-pyridin-3-yl-cyclohexanecarbothioic acid methylamide: new potassium channel openers” (1993):
# Species on record: Rattus norvegicus
# Test: In vitro relaxation of de-endothelialized rat aortic strips toned with 20 mM KCl
# Format: functional
# Details: Aorta
# Outline: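 Rat aortic rings cut into transverse strips, endothelium removed by gentle rubbing. Strips held in Krebs bicarbonate buffer at 37 °C, gassed with 95% O2/5% CO2, isometric tension recorded. Equilibrated 90 min at 2 g resting tension, then contracted with 20 mmol KCl. At maximal contraction, relaxation measured by cumulative concentration-response, each next concentration added once the previous one reached maximal effect.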
row,Structure (SMILES),IC90
1,C/N=C(/S)[C@@]1(c2cccnc2)CCCC[C@@H]1CCNS(C)(=O)=O,0.17 µM
2,C/N=C(/S)[C@@]1(c2cccnc2)CCCC[C@@H]1CCN,10 µM
3,C/N=C(/NCC[C@H]1CCCC[C@@]1(/C(S)=N\C)c1cccnc1)NS(=O)(=O)c1ccccc1,0.3 µM
4,C/N=C(/S)[C@@]1(c2cccnc2)CCCC[C@@H]1CCOC(=O)c1ccc(F)cc1,0.1 µM
5,CNC(=S)[C@@]1(c2cccnc2)CCCC[C@@H]1CCNS(=O)(=O)c1ccc(OC)cc1,0.3 µM
6,C/N=C(/S)[C@@]1(c2cccnc2)CCCC[C@@H]1C/C=C/c1ccc(F)cc1,0.01 µM
7,CNC(=S)[C@@]1(c2cccnc2)CCCC[C@@H]1CC(=O)OC,0.3 µM
8,C/N=C(/NCC[C@H]1CCCC[C@@]1(/C(S)=N\C)c1cccnc1)NS(C)(=O)=O,0.03 µM
9,C/N=C(/S)[C@@]1(c2cccnc2)CCCC[C@@H]1CCNC(=O)Cc1ccccc1,0.3 µM
10,C/N=C(/S)[C@@]1(c2cccnc2)CCCC[C@@H]1CCNS(=O)(=O)c1ccccc1,0.0003 µM
11,C/N=C(/S)[C@@]1(c2cccnc2)CCCC[C@@H]1CCN1C(=O)COCC1=O,0.1 µM
12,C/N=C(/S)[C@@]1(c2cccnc2)CCCC[C@@H]1CCNS(=O)(=O)c1cccs1,0.001 µM
13,C/N=C(/S)[C@@]1(c2cccnc2)CCCC[C@@H]1CCNC(C)=O,0.13 µM
14,C/N=C(/S)[C@@]1(c2cccnc2)CCCC[C@@H]1CCNC(=O)c1ccccc1,0.3 µM
15,C/N=C(/S)[C@@]1(c2cccnc2)CCCC[C@@H]1CCO,1.7 µM
16,C/N=C(/S)[C@@]1(c2cccnc2)CCCC[C@@H]1CCNS(=O)(=O)c1ccc([N+](=O)[O-])cc1,0.3 µM
17,CNC(=S)[C@@]1(c2cccnc2)CCCC[S+]1[O-] (some centres undefined),0.4 µM
18,C/N=C(/S)[C@@]1(c2cccnc2)CCCC[C@@H]1CCNS(=O)(=O)c1ccc(Cl)cc1,0.03 µM
19,C/N=C(/S)[C@@]1(c2cccnc2)CCCC[C@@H]1CCNC(=O)C(C)C,0.3 µM
20,C/N=C(/S)[C@@]1(c2cccnc2)CCCC[C@@H]1CCNS(=O)(=O)c1ccc(F)cc1,0.007 µM
21,C/N=C(/S)[C@@]1(c2cccnc2)CCCC[C@@H]1CCNS(=O)(=O)c1cccnc1,0.003 µM
22,C/N=C(/S)[C@@]1(c2cccnc2)CCCC[C@@H]1CCNC(=O)c1ccc(F)cc1,0.5 µM
23,C/N=C(/S)C1(c2cccnc2)CCCC/C1=C\C=N\OCC(O)CO (centres undefined),3 µM
24,C/N=C(/S)[C@@]1(c2cccnc2)CCCC[C@@H]1CCNS(=O)(=O)c1ccc(F)c(F)c1,0.01 µM
25,C/N=C(/S)[C@@]1(c2cccnc2)CCCC[C@@H]1CCOC(C)=O,0.03 µM
26,C/N=C(/S)[C@@]1(c2cccnc2)CCCC[C@@H]1CC#N,0.3 µM

# Continued, values first:
row,IC90,Structure (SMILES)
1,0.1 µM,C/N=C(/S)[C@@]1(c2cccnc2)CCCC[C@@H]1C/C=C/c1ccccc1
2,8 µM,C/N=C(/S)C1(c2cccnc2)CCCC/C1=C\C=O (centres undefined)
3,0.065 µM,C/N=C(/S)C1(c2cccnc2)CCCC/C1=C\COc1ccccc1 (centres undefined)
4,0.8 µM,C/N=C(/S)C1(c2cccnc2)CCCCC1=O (centres undefined)
5,0.003 µM,C/N=C(/S)[C@@]1(c2cccnc2)CCCC[C@@H]1CCNc1ccccc1
6,0.1 µM,C/N=C(/S)C1(c2cccnc2)CCCC/C1=C\C=N\OCc1ccc(F)cc1 (centres undefined)
7,10 µM,C/N=C(/S)C1(c2cccnc2)CCCC/C1=C\C#N (centres undefined)
8,10 µM,C/N=C(/S)C1(c2cccnc2)CCCC/C1=C\CO (centres undefined)
9,0.003 µM,C/N=C(/S)C1(c2cccnc2)CCCC/C1=C\CSc1ccccc1 (centres undefined)
10,0.03 µM,C/N=C(/S)[C@@]1(c2cccnc2)CCCC[C@@H]1CCOC(=O)c1ccccc1
11,0.1 µM,C/N=C(/S)C1(c2cccnc2)CCCC/C1=C\COc1ccc([N+](=O)[O-])cc1 (centres undefined)
12,0.3 µM,C/N=C(/S)C1(c2cccnc2)CCCC/C1=C\COc1ccc(O)cc1 (centres undefined)
13,0.03 µM,C/N=C(/S)[C@@]1(c2cccnc2)CCCC[C@@H]1C/C=N/OCc1ccccc1
